Most compounds without a hit are left out; they make up all but 1.5% or so of the library.
CRFBP-R2 block: antagonists of CRF-BP/CRF-R2 complex, primary screen, cell-based, HEK293, calcium dye fluorescence, uHTS. CRF-induced calcium fluorescence. inhibition, % at 11.8 µM. actives 0.59% (n = 350,000). AID 588475, 2011;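 active = inhibition of the ligand-induced calcium signal above about 50% at the single tested concentration, limit read from the data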
S100A4 inh HTS: inhibitors of S100A4-myosin IIA peptide binding, primary screen, biochemical, fluorescence polarization, TAMRA-MyoIIA peptide | inhibition, % at 10.7 µM | Protein S100-A4 (Homo sapiens), P26447 | actives 0.14% (n = 360,000) | AID 652163, 2013;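 active = mean inhibition of at least 70% across replicates, with every replicate also reaching that level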
Target sequence (P26447 whole entry, looked up): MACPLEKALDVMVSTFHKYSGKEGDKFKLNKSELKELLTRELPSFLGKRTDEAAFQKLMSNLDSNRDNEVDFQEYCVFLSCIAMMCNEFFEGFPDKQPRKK
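Material: S100A4 monomer protein / Buffer or medium: 50 mM HEPES pH 7.2, 10 mM CaCl2, 100 mM KCl / Times: 5 min incubation before reading / Benchmarks: neutral control DMSO, positive control TFP / Reagent: labelled myosin peptide probe, 5 nM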
SIRT5 inh: SIRT5 desuccinylase inhibitors, primary screen, biochemical, fluorescence imaging, single point, set 5; NAD-dependent protein deacylase sirtuin-5, mitochondrial (Homo sapiens), Q9NXA8; Purified SirT5, succinyl-peptide AMC, trypsin-coupled fluorescence; inhibition, % at 15 µM; actives 1.1% (n = 330,000); AID 652115, 2013; in the data active = inhibition above about 15%
Target sequence (Q9NXA8 whole entry, looked up): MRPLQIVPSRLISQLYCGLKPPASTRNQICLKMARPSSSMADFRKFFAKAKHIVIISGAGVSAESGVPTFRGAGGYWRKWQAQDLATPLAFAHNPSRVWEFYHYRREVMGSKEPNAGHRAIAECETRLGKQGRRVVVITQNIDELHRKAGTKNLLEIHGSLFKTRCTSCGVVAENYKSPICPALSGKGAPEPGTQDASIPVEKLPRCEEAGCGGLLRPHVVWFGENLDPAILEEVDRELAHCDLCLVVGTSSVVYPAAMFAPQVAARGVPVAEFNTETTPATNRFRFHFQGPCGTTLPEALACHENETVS
PKA-R2B act: activators of PKA-R2B holoenzyme, primary screen, biochemical, fluorescence polarization, Cy5-IP20, human; cAMP-dependent protein kinase catalytic subunit beta (Homo sapiens) + cAMP-dependent …; PKA-R2B holoenzyme dissociation; R2B truncated from residue 108, S112A mutant; 0% DMSO only, 100% 113 µM cGMP; activation, % at 11.4 µM; actives 0.079% (n = 340,000); AID 504700, 2011;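 active = activation above a cutoff set at the mean over all compounds plus 3 SD, cut at about 18% in these data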;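 note: higher means more holoenzyme dissociation and a rise in polarization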
PKA-R1A activ: activators of PKA-R1A holoenzyme, primary screen, biochemical, fluorescence polarization, Cy5-IP20, bovine R1A, mouse PKAc; cAMP-dependent protein kinase type I-alpha regulatory subunit (Bos taurus) + …; PKA-R1A dissociation; scaled: DMSO 0%, 113 µM cGMP 100%; activation, % at 11.4 µM; actives 0.083% (n = 340,000); AID 504707, 2011;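 active = percent activation above the mean of all tested compounds plus 3 SD, cut at about 19% in these data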;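 note: higher means more PKAc released from R1A so a rise in polarization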
An asterisk follows results filed as active.

Results for CCC(CC)NC(=O)CC(c1ccccc1)c1ccccc1 ?
CRFBP-R2 block: 71.3*; S100A4 inh HTS: -2.2; SIRT5 inh: -4.6; PKA-R2B act: -1.4; PKA-R1A activ: 1.6

How did C[C@@H]1CCCCO[C@@H](CN(C)C)[C@H](C)CN([C@H](C)CO)C(=O)c2cc(NS(=O)(=O)c3ccccc3)ccc2O1 do in these assays?
SIRT5 inh: -1.7

How did COCCNC(=O)C[C@H]1C=C[C@H](NC(=O)NC2CCCCC2)[C@@H](CO)O1 do in these assays?
S100A4 inh HTS: 0.2; SIRT5 inh: -1.4

Results for N#C/C(=C/c1ccncc1)c1nc2ccccc2c(=O)[nH]1 ?
CRFBP-R2 block: 3.2; S100A4 inh HTS: -4.4; SIRT5 inh: 2.4; PKA-R2B act: 2.7; PKA-R1A activ: -14.3

How did CCCCn1c(N)c(N(CCC(C)C)C(=O)Cc2ccc(S(=O)(=O)N3CCOCC3)s2)c(=O)[nH]c1=O do in these assays?
CRFBP-R2 block: 99.7*; S100A4 inh HTS: -1.7; SIRT5 inh: -3.4; PKA-R2B act: -16.9; PKA-R1A activ: -7.5

How did N#C/C(=C\Nc1ccccc1SC(F)(F)F)c1nc(-c2ccc(F)cc2)cs1 do in these assays?
CRFBP-R2 block: 6.2; S100A4 inh HTS: 3.8; SIRT5 inh: 18.7*; PKA-R2B act: -1.8; PKA-R1A activ: 2.6

Results for CC(C)Cc1nnc(NC(=O)Cc2cccs2)s1 ?
CRFBP-R2 block: -42.3; S100A4 inh HTS: -21.4; SIRT5 inh: 4.8; PKA-R2B act: -2.8; PKA-R1A activ: 0.6

What do the screens show for `COc1ccccc1CN(C)C[C@@H]1OCc2ccccc2-c2c(n(C)c3ccccc23)C(=O)N([C@H](C)CO)C[C@@H]1C`?
S100A4 inh HTS: 11.5; SIRT5 inh: -0.3

Results for Cc1ccc(CNC(=O)CN2CCN(c3ccc(F)cc3)CC2)cc1 ?
CRFBP-R2 block: 1.9; S100A4 inh HTS: -2.3; SIRT5 inh: 1.1; PKA-R2B act: -8.7; PKA-R1A activ: -3.6

What do the screens show for `Cc1ccc(S(=O)(=O)/N=C2\C=C(Nc3cccc(C(=O)O)c3)C(=O)c3ccccc32)c(C)c1`?
CRFBP-R2 block: 66.0*; S100A4 inh HTS: -7.2; SIRT5 inh: 3.2; PKA-R2B act: 0.6; PKA-R1A activ: -6.0

Results for CCN(CC(=O)Nc1ccccc1C(F)(F)F)C(=O)c1ccc2c(=O)n3c(nc2c1)CCC3 ?
CRFBP-R2 block: -3.6; S100A4 inh HTS: -0.5; SIRT5 inh: 22.2*; PKA-R2B act: 9.7; PKA-R1A activ: 1.6

What do the screens show for `CN1CC(=O)N(CC(=O)N2CCC(Cc3ccccc3)CC2)C1=O`?
CRFBP-R2 block: 100.0*; S100A4 inh HTS: -4.2; SIRT5 inh: -4.7; PKA-R2B act: 5.8; PKA-R1A activ: -5.0

What do the screens show for `COc1ccc(S(=O)(=O)N2CCCCCC2)cc1C(=O)N(C)Cc1ccc(C(C)(C)C)cc1`?
CRFBP-R2 block: 78.5*; S100A4 inh HTS: 3.8; SIRT5 inh: 5.5; PKA-R2B act: -9.9; PKA-R1A activ: -3.3

Results for O=C(Nc1sc(-c2ccccc2)cc1C(=O)O)c1ccccc1 ?
CRFBP-R2 block: 52.4*; S100A4 inh HTS: -2.9; PKA-R2B act: -8.6; PKA-R1A activ: -5.4

Results for O=C(Nc1ccc(-c2ccccc2)cc1)[C@H]1[C@H](CO)[C@H]2Cn3c(cccc3=O)[C@H]2N1CC1CCCCC1 ?
SIRT5 inh: 102.2*

Results for C[C@H]1CN([C@@H](C)CO)C(=O)c2cc(NC(=O)NC3CCCCC3)ccc2O[C@@H]1CN(C)Cc1ccc(C(=O)O)cc1 ?
S100A4 inh HTS: 95.6*; SIRT5 inh: -2.3

How did O=[N+]([O-])c1cccc(S(=O)(=O)N/N=C\c2ccc3c(c2)OCO3)c1 do in these assays?
CRFBP-R2 block: 6.2; S100A4 inh HTS: 0.1; SIRT5 inh: 19.5*; PKA-R2B act: -4.3; PKA-R1A activ: 0.3

How did C[C@@H]1CCCCO[C@@H](CN(C)C(=O)Nc2ccc3c(c2)OCO3)[C@@H](C)CN([C@@H](C)CO)C(=O)c2cc(NC(=O)NC3CCCCC3)ccc2O1 do in these assays?
S100A4 inh HTS: -4.5; SIRT5 inh: 7.6

How did O=C(NCCNC(=O)c1ccccc1F)c1ccccn1 do in these assays?
CRFBP-R2 block: 6.7; S100A4 inh HTS: -11.1; SIRT5 inh: 15.7*; PKA-R2B act: -1.6; PKA-R1A activ: -8.5

Results for COc1ccccc1-n1cnnc1SCC(=O)NC1CCCCC1 ?
CRFBP-R2 block: -6.4; S100A4 inh HTS: 2.9; SIRT5 inh: 0.3; PKA-R2B act: 4.4; PKA-R1A activ: -11.0

Results for CCC(=O)Nc1ccc2c(c1)C(=O)N(C)C[C@H](OC)[C@@H](C)CN(Cc1ccccc1C(=O)O)[C@@H](C)CO2 ?
S100A4 inh HTS: 0.3; SIRT5 inh: -1.0

Results for CC(=O)N1N=C(c2cccc(NS(C)(=O)=O)c2)CC1c1cccs1 (stereo not drawn) ?
CRFBP-R2 block: -8.4; S100A4 inh HTS: 21.3; SIRT5 inh: 23.1*; PKA-R2B act: 0.5; PKA-R1A activ: 2.4

How did CCC(=O)N(C)C[C@H]1Oc2ncc(C#CCc3ccccc3)cc2C(=O)N([C@@H](C)CO)C[C@H]1C do in these assays?
S100A4 inh HTS: 4.5; SIRT5 inh: -5.4

How did Cc1ccc(S(=O)(=O)N(C)C[C@@H]2Oc3c(NC(=O)C4CCCCC4)cccc3C(=O)N([C@H](C)CO)C[C@@H]2C)cc1 do in these assays?
S100A4 inh HTS: 108.7*; SIRT5 inh: 8.2

Results for CC(C)CC#Cc1cnc2c(c1)C(=O)N([C@H](C)CO)C[C@H](C)[C@H](CN(C)S(C)(=O)=O)O2 ?
S100A4 inh HTS: 4.5; SIRT5 inh: -0.6

What do the screens show for `COc1ccc(NC(=O)Nc2ccc3c(c2)C(=O)N([C@@H](C)CO)C[C@H](C)[C@@H](CN(C)Cc2ccccc2)OCCCC[C@H](C)O3)cc1`?
S100A4 inh HTS: 56.9; SIRT5 inh: 19.9*

How did O=C(NCc1ccco1)c1ccccc1NS(=O)(=O)c1ccc(Cl)s1 do in these assays?
CRFBP-R2 block: 20.2; PKA-R2B act: 5.3; PKA-R1A activ: 3.2

Results for C[C@@H]1CCCCO[C@H](CN(C)S(=O)(=O)c2ccccc2)[C@@H](C)CN([C@@H](C)CO)C(=O)c2cc(NC(=O)Nc3ccc(F)cc3)ccc2O1 ?
S100A4 inh HTS: 1.5; SIRT5 inh: -1.1

How did Cc1cc(C(=O)Nc2cccc3c2O[C@H](CN(C)Cc2ccc4c(c2)OCO4)[C@H](C)CN([C@@H](C)CO)C3=O)n(C)n1 do in these assays?
S100A4 inh HTS: 5.3; SIRT5 inh: -3.7

What do the screens show for `CN(C)c1ccc2c(c1)[C@@H]1C[C@H](CC(=O)NCc3ccc(Oc4ccccc4)cc3)O[C@@H](CO)[C@@H]1O2`?
S100A4 inh HTS: -9.8; SIRT5 inh: 7.7

Results for CCCOc1ccc(N/C=C/C(=O)c2ccc(OC)c(OC)c2)cc1 ?
CRFBP-R2 block: 25.9; S100A4 inh HTS: 6.0; SIRT5 inh: 16.7*; PKA-R2B act: 7.7; PKA-R1A activ: -4.1

What do the screens show for `COc1ccc(NC(=O)Nc2cccc3c2O[C@H](CN(C)Cc2ccc(C(F)(F)F)cc2)[C@@H](C)CN([C@@H](C)CO)C3=O)cc1`?
S100A4 inh HTS: 5.8; SIRT5 inh: 6.2
